In ChEMBL document CHEMBL5058577, “EUbOPEN Chemogenomics Library 2 (Multiplex)” (2022):

System: Fibroblast
Assay: Multiplex assay against human fibroblast
Type: toxicity, cell-based
In short: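 At seeding, live cells were stained with Hoechst33342, BioTracker Green Microtubule Cytoskeleton Dye, MitoTracker Red and Annexin V Alexa Fluor 680. After compound addition they were imaged on a CQ1 microscope at 37°C and 5% CO2, and CellPathfinder machine-learning gating sorted them into Hoechst high-intensity objects or normal cells, with normal cells further split into healthy, pyknosed or fragmented nuclei and pyknosed cells into mitotic or apoptotic. Tubulin, mitochondrial-mass and membrane-permeability phenotypes are given as per cents of cells with healthy nuclei.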

[1] = 12 h, 1 µM, compound concentration 1 uM, replicate 1
[2] = 12 h, 1 µM, compound concentration 1 uM, replicate 2
[3] = 12 h, 10 µM, compound concentration 10 uM, replicate 1
[4] = 12 h, 10 µM, compound concentration 10 uM, replicate 2
[5] = 24 h, 1 µM, compound concentration 1 uM, replicate 1
[6] = 24 h, 1 µM, compound concentration 1 uM, replicate 2
[7] = 24 h, 10 µM, compound concentration 10 uM, replicate 1
[8] = 24 h, 10 µM, compound concentration 10 uM, replicate 2
[9] = 48 h, 1 µM, compound concentration 1 uM, replicate 1
[10] = 48 h, 1 µM, compound concentration 1 uM, replicate 2
[11] = 48 h, 10 µM, compound concentration 10 uM, replicate 1
[12] = 48 h, 10 µM, compound concentration 10 uM, replicate 2

Cc1sc2c(c1C)C(c1ccc(Cl)cc1)=N[C@H](CC(=O)OC(C)(C)C)c1nnc(C)n1-2
Population Apoptotic (%) [1]: 43% | Population Fragmented Nuclei (%) [1]: 15% | Population Healthy Nuclei (%) [1]: 62% | Population Hoechst High Intensity Objects (%) [1]: 2% | Population Membrane Permeable-Phenotype (%) [1]: 0% | Population Mitochondria Different-Phenotype (%) [1]: 5% | Population Mitotic Cells (%) [1]: 56% | Population Normal (%) [1]: 97% | Population Pyknosed Nuclei (%) [1]: 22% | Population Tubulin-Different-Phenotype (%) [1]: 30% | Total Cell Count [1]: 180 | Population Apoptotic (%) [2]: 33% | Population Fragmented Nuclei (%) [2]: 26% | Population Healthy Nuclei (%) [2]: 51% | Population Hoechst High Intensity Objects (%) [2]: 5% | Population Membrane Permeable-Phenotype (%) [2]: 15% | Population Mitochondria Different-Phenotype (%) [2]: 10% | Population Mitotic Cells (%) [2]: 66% | Population Normal (%) [2]: 94% | Population Tubulin-Different-Phenotype (%) [2]: 46% | Total Cell Count [2]: 159 | Population Apoptotic (%) [3]: 43% | Population Fragmented Nuclei (%) [3]: 19% | Population Healthy Nuclei (%) [3]: 55% | Population Hoechst High Intensity Objects (%) [3]: 7% | Population Membrane Permeable-Phenotype (%) [3]: 0% | Population Mitochondria Different-Phenotype (%) [3]: 15% | Population Mitotic Cells (%) [3]: 56% | Population Normal (%) [3]: 92% | Population Pyknosed Nuclei (%) [3]: 25% | Population Tubulin-Different-Phenotype (%) [3]: 90% | Total Cell Count [3]: 128 | Population Apoptotic (%) [4]: 51% | Population Fragmented Nuclei (%) [4]: 30% | Population Healthy Nuclei (%) [4]: 39% | Population Hoechst High Intensity Objects (%) [4]: 5% | Population Membrane Permeable-Phenotype (%) [4]: 4% | Population Mitochondria Different-Phenotype (%) [4]: 20% | Population Mitotic Cells (%) [4]: 48% | Population Normal (%) [4]: 94% | Population Pyknosed Nuclei (%) [4]: 29% | Population Tubulin-Different-Phenotype (%) [4]: 95% | Total Cell Count [4]: 169 | Population Apoptotic (%) [5]: 82% | Population Fragmented Nuclei (%) [5]: 17% | Population Healthy Nuclei (%) [5]: 60% | Population Hoechst High Intensity Objects (%) [5]: 2% | Population Membrane Permeable-Phenotype (%) [5]: 0% | Population Mitochondria Different-Phenotype (%) [5]: 2% | Population Mitotic Cells (%) [5]: 17% | Population Normal (%) [5]: 97% | Population Pyknosed Nuclei (%) [5]: 21% | Population Tubulin-Different-Phenotype (%) [5]: 29% | Total Cell Count [5]: 186 | Population Apoptotic (%) [6]: 46% | Population Fragmented Nuclei (%) [6]: 29% | Population Healthy Nuclei (%) [6]: 50% | Population Hoechst High Intensity Objects (%) [6]: 6% | Population Membrane Permeable-Phenotype (%) [6]: 11% | Population Mitochondria Different-Phenotype (%) [6]: 5% | Population Mitotic Cells (%) [6]: 53% | Population Normal (%) [6]: 93% | Population Pyknosed Nuclei (%) [6]: 20% | Population Tubulin-Different-Phenotype (%) [6]: 51% | Total Cell Count [6]: 149 | Population Apoptotic (%) [7]: 75% | Population Fragmented Nuclei (%) [7]: 16% | Population Healthy Nuclei (%) [7]: 69% | Population Hoechst High Intensity Objects (%) [7]: 8% | Population Membrane Permeable-Phenotype (%) [7]: 2% | Population Mitochondria Different-Phenotype (%) [7]: 19% | Population Mitotic Cells (%) [7]: 25% | Population Normal (%) [7]: 91% | Population Pyknosed Nuclei (%) [7]: 14% | Population Tubulin-Different-Phenotype (%) [7]: 76% | Total Cell Count [7]: 123 | Population Apoptotic (%) [8]: 51% | Population Fragmented Nuclei (%) [8]: 26% | Population Healthy Nuclei (%) [8]: 45% | Population Hoechst High Intensity Objects (%) [8]: 4% | Population Membrane Permeable-Phenotype (%) [8]: 4% | Population Mitochondria Different-Phenotype (%) [8]: 26% | Population Mitotic Cells (%) [8]: 48% | Population Normal (%) [8]: 95% | Population Pyknosed Nuclei (%) [8]: 27% | Population Tubulin-Different-Phenotype (%) [8]: 87% | Total Cell Count [8]: 165 | Population Apoptotic (%) [9]: 63% | Population Fragmented Nuclei (%) [9]: 19% | Population Healthy Nuclei (%) [9]: 66% | Population Hoechst High Intensity Objects (%) [9]: 5% | Population Membrane Permeable-Phenotype (%) [9]: 0% | Population Mitochondria Different-Phenotype (%) [9]: 2% | Population Mitotic Cells (%) [9]: 36% | Population Normal (%) [9]: 94% | Population Pyknosed Nuclei (%) [9]: 13% | Population Tubulin-Different-Phenotype (%) [9]: 28% | Total Cell Count [9]: 170 | Population Apoptotic (%) [10]: 53% | Population Fragmented Nuclei (%) [10]: 29% | Population Healthy Nuclei (%) [10]: 49% | Population Membrane Permeable-Phenotype (%) [10]: 12% | Population Mitochondria Different-Phenotype (%) [10]: 10% | Population Mitotic Cells (%) [10]: 46% | Population Normal (%) [10]: 95% | Population Pyknosed Nuclei (%) [10]: 21% | Population Tubulin-Different-Phenotype (%) [10]: 69% | Total Cell Count [10]: 140 | Population Apoptotic (%) [11]: 50% | Population Fragmented Nuclei (%) [11]: 21% | Population Healthy Nuclei (%) [11]: 66% | Population Hoechst High Intensity Objects (%) [11]: 1% | Population Membrane Permeable-Phenotype (%) [11]: 1% | Population Mitochondria Different-Phenotype (%) [11]: 13% | Population Mitotic Cells (%) [11]: 50% | Population Normal (%) [11]: 98% | Population Pyknosed Nuclei (%) [11]: 12% | Population Tubulin-Different-Phenotype (%) [11]: 70% | Total Cell Count [11]: 134 | Population Apoptotic (%) [12]: 63% | Population Fragmented Nuclei (%) [12]: 35% | Population Healthy Nuclei (%) [12]: 51% | Population Membrane Permeable-Phenotype (%) [12]: 4% | Population Mitochondria Different-Phenotype (%) [12]: 9% | Population Mitotic Cells (%) [12]: 36% | Population Pyknosed Nuclei (%) [12]: 13% | Population Tubulin-Different-Phenotype (%) [12]: 88% | Total Cell Count [12]: 170
